The values that follow come from ChEMBL document CHEMBL1127319, “CNAD: a potent and specific inhibitor of alcohol dehydrogenase” (J Med Chem, 1994).

Substrate in this data set: NC(=O)c1ccc[n+]([C@@H]2O[C@H](COP(=O)([O-])OP(=O)(O)OC[C@H]3O[C@@H](n4cnc5c(N)ncnc54)[C@H](O)[C@@H]3O)[C@@H](O)[C@H]2O)c1
The data set can be described thus: Michaelis-Menten constant against mammalian liver alcohol dehydrogenase (ADH). The conditions noted are these: Equus caballus. The procedure, abridged:
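NAD is varied and the A340 increase from NADH formation is monitored (ε 6.22 mM-1 cm-1). Buffers differ by enzyme: ADH in 0.1 M phosphate, pH 8.0, with ethanol 1.2 mM; GDH in 0.1 M phosphate, pH 7.0, with 10 μM EDTA; LDH and MDH in 0.05 M Tris-HCl, pH 9.0. At least duplicate.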

B1: Alcohol dehydrogenase 1A (Homo sapiens), P07327 (protein)
chain: MSTAGKVIKCKAAVLWELKKPFSIEEVEVAPPKAHEVRIKMVAVGICGTDDHVVSGTMVTPLPVILGHEAAGIVESVGEGVTTVKPGDKVIPLAIPQCGKCRICKNPESNYCLKNDVSNPQGTLQDGTSRFTCRRKPIHHFLGISTFSQYTVVDENAVAKIDAASPLEKVCLIGCGFSTGYGSAVNVAKVTPGSTCAVFGLGGVGLSAIMGCKAAGAARIIAVDINKDKFAKAKELGATECINPQDYKKPIQEVLKEMTDGGVDFSFEVIGRLDTMMASLLCCHEACGTSVIVGVPPDSQNLSMNPMLLLTGRTWKGAILGGFKSKECVPKLVADFMAKKFSLDALITHVLPFEKINEGFDLLHSGKSIRTILMF
Regarding B1, the Km (commonly the concentration of substrate that gives half-maximal velocity) came out at 25 µM.
